Where no end group is shown, it is not given here.
What was measured:
Grb2 SH3C [1] = details: read-out: Kd towards Grb2 SH3C; cited from earlier work
Grb2 SH3C domain = Grb2 SH3C domain (Homo sapiens, UniProt P62993); experiment: Surface plasmon resonance; assay type: binding; details: for SPR classification (binder / non-binder) / SPR observed binding behavior (stoichiometry): 50 and 100 µM compound; for SPR classification (binder / non-binder): cut-off 5 RU at 100 µM (KD ≤ 1 mM); for SPR binding behavior above concentrations of 200 µM: compound > 200 µM; for SPR observed binding behavior (stoichiometry): maximum theoretical response 56 RU for 1:1 binding
Grb2 SH3C domain, sequence (P62993 156-215 limits assumed): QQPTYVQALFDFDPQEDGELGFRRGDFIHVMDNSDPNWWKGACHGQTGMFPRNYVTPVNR
Procedure, shortened: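 Untagged human Grb2 SH3C amine-coupled (EDC/NHS; 100 µM, pH 4.0 acetate) to a CM5 chip at 1500 RU. Compound in HBS-N (10 mM Hepes pH 7.4, 150 mM NaCl) with 5.0% DMSO and 0.01% Tween 20, injected 120 s at 40 µL/min, 25 °C. Double referenced against protein-free cell and buffer blank. DMSO-only and Gab2b peptide (24 µM) controls were run.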

[2] = target: Grb2 SH3C – Gab2b peptide interaction (Homo sapiens, UniProt P62993); experiment: Biochemical competition assay; assay type: binding; details: for Hill slope of inhibition curve: concentration-response; for competition assay result in words: compound 5 mM
Grb2 SH3C – Gab2b peptide interaction, sequence (P62993 156-215 limits assumed): as above
Procedure, shortened: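 Then 30 min with streptavidin-sepharose beads carrying biotinylated Gab2b peptide; washed with PBS-T. Bound protein read by SDS-PAGE, Coomassie and densitometry, normalised to no-inhibitor control (100%). Sigmoidal inhibition fit by nonlinear regression.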

Grb2 SH3C [3] = target: Grb2 SH3C (Homo sapiens, UniProt P62993); experiment: Isothermal titration calorimetry; assay type: binding; details: 1 mM compound titrated into 20 µM Grb2 SH3C, 25 °C
Grb2 SH3C (Homo sapiens, UniProt P62993), sequence (P62993 156-215 limits assumed): as above
Procedure, shortened: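 Purified Grb2 SH3C (20 µM) in 50 mM Hepes pH 7.5, 50 mM NaCl, 0.5% DMSO, clarified and degassed, 25 °C. Compound (1 mM, same buffer) injected once at 4 µL, then 18 × 15 µL. Heat peaks integrated per mole of compound and plotted against compound:protein molar ratio.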

[4] = Solubility / precipitation observed while handling in the competition assay; assay type: physicochemical

| Compound | SPR classification (binder / non-binder) (Grb2 SH3C domain) | SPR observed binding behavior (stoichiometry) (Grb2 SH3C domain) | competition assay result in words [2] | other results |
| --- | --- | --- | --- | --- |
| 15-mer Gab2 peptide: positive control Gab2b peptide; sequence: IQPPPVNRNLKPDRK-amide (IQPPPVNRNLKPDRK-NH2) | – | – | – | Kd (Grb2 SH3C [1]): 3.2 µM |
| CC1(C)N=C(N)N=C(N)N1c1cccc(/C=C/C=C/c2cccc([N+](=O)[O-])c2)c1.Cl [compound 5, 6,6-Dimethyl-1-(3-((1E,3E)-4-(3-nitrophenyl)buta-1,3-dien-1-yl)phenyl)-1,6-dihydro-1,3,5-triazine-2,4-diamine•HCl] | binders | superstoichiometric | – | SPR binding behavior above concentrations of 200 µM (Grb2 SH3C domain): superstoichiometric binding; Hill slope of inhibition curve [2]: −5.0; fold increase in affinity relative to compound 3 ([2]; ratio of apparent IC50 values): 18 fold; ITC response (Grb2 SH3C [3]): significant reaction heats |
| CC1(C)N=C(N)N=C(N)N1c1cc(C(F)(F)F)cc(C(F)(F)F)c1.Cl [compound 11] | no activity | – | no activity | – |
| CC(=O)c1ccc(/N=N/c2c(N)nc(N)nc2N)cc1 [compound 46] | binders | – | – | aqueous solubility [4]: poor aqueous solubility |
| Br.CC1(C)N=C(N)N=C(N)N1c1cccc(CO)c1 [compound 47] | no activity | – | no activity | – |
| Cl.Cl.NC1CCC(NC2CCC(N)CC2)CC1 (centres unmarked) [compound 147] | binders | superstoichiometric | – | SPR dissociation (Grb2 SH3C domain): long dissociation time; SPR response relative to the maximum theoretical response (Grb2 SH3C domain): over 10 times; SPR response level (Grb2 SH3C domain; maximum theoretical response 56 RU): ~600 RU |
| Cc1ccc(O)c(C2CC(=O)NC(N)=N2)c1 (centres unmarked) [compound 156] | binders | – | – | SPR sensorgram quality (Grb2 SH3C domain): poor sensorgram shape |
| Cc1ccc(C(/C=C/c2ccccc2)=N/NC(=N)N)cc1.Cl [compound 164] | binders | superstoichiometric | nearly complete inhibition | precipitation during the assay ([4]; competition assay buffer, compound 5 mM): precipitated during the assay |

Further lines, with some results ahead:

| SPR classification (binder / non-binder) (Grb2 SH3C domain) | SPR observed binding behavior (stoichiometry) (Grb2 SH3C domain) | competition assay result in words [2] | Compound | other results |
| --- | --- | --- | --- | --- |
| binders | – | – | CC1(C)N=C(N)N=C(N)N1c1cccc(OCc2cccc(N)c2)c1.Cl [compound 1] | – |
| binders | – | – | CC1(C)N=C(N)N=C(N)N1c1cccc(CCCCc2cccc(N)c2)c1.Cl [compound 3, 1-(3-(4-(3-Aminophenyl)butyl)phenyl)-6,6-dime thyl-1,6-dihydro-1,3,5-triazine-2,4-diamine•HCl] | SPR binding behavior above concentrations of 200 µM (Grb2 SH3C domain): superstoichiometric binding; Hill slope of inhibition curve [2]: −3.1; ITC response (Grb2 SH3C [3]): no measurable response above background |
| binders | superstoichiometric | no activity | CC1(C)N=C(N)N=C(N)N1c1cccc(OCCOc2cccc(N)c2)c1.Cl [compound 9] | – |
| binders | – | – | CC1(C)N=C(N)N=C(N)N1c1cccc(OCC#N)c1.Cl [compound 41] | SPR binding behavior above concentrations of 200 µM (Grb2 SH3C domain): superstoichiometric binding; inhibition in concentration-response experiment ([2]; dose range up to 20 mM, data not shown): unquantifiably weak inhibition |
